Activity, inhibition and GI50 data for 2 molecules are collected here from ChEMBL document CHEMBL3421537, “Synthesis and biological evaluation of nitrated 7-, 8-, 9-, and 10-hydroxyindenoisoquinolines as potential dual topoisomerase I (Top1)-tyrosyl-DNA phosphodiesterase I (TDP1) inhibitors” (J Med Chem, 2015).

The target of assay [1] is T1, DNA topoisomerase 1 (Homo sapiens) (UniProt P11387).
T1 sequence (whole entry): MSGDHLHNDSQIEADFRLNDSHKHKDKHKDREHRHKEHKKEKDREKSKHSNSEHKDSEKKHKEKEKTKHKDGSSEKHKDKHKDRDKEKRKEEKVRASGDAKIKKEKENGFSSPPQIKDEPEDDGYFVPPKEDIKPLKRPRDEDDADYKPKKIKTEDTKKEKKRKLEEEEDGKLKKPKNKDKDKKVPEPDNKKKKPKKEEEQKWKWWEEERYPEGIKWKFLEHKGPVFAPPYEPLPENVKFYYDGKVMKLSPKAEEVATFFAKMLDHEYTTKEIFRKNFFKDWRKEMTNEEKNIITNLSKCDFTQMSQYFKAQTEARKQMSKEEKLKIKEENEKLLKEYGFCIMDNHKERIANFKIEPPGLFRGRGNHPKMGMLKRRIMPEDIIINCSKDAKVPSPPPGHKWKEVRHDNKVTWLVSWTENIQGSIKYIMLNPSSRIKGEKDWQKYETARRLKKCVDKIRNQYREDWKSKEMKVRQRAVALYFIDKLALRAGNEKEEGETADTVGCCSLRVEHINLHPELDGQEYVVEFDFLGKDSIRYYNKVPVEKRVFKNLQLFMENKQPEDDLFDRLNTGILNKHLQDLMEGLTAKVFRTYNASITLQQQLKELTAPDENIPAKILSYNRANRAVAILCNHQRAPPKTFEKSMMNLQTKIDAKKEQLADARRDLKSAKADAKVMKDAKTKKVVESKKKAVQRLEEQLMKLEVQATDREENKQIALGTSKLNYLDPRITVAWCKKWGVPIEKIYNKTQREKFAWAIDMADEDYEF
In words: Poisoning activity at human recombinant Top1 expressed in baculovirus-infected insect Sf9 cells using 3'-[32P]-end-labeled 117 bp DNA as substrate assessed as delay in reversal of drug-enzyme-DNA cleavage complex formation at 1 uM measured over 10 mins by PAGE analysis.

Assay [2] addresses T1, DNA topoisomerase 1 (Homo sapiens). The assay can be described thus: Inhibition of human recombinant Top1 expressed in baculovirus-infected insect Sf9 cells using 3'-[32P]-end-labeled 117 bp DNA as substrate assessed as inhibition of DNA cleavage after 20 mins by PAGE analysis relative to 1 uM camptothecin. Put shortly:
(§1)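 About 2 nM 3′-[32P]-end-labeled 117-bp DNA (Klenow fill-in with [α32P]dGTP) incubated with recombinant Top1 and compound for 20 min at room temperature. Stopped with 0.5% SDS, run on 20% denaturing PAGE, read by phosphorimager. Cleavage bands scored visually against 1 μM camptothecin on a 0 to +++++ scale.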

For another assay, the system named is DU-145. In words: Cytotoxicity against human DU145 cells. The assay is classed as functional. Put shortly: (§2)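 NCI-60 screen (NCI-DTP): one-dose prescreen at 10 μM, then five concentrations from 100 μM to 10 nM for compounds passing the cutoff. GI50 (50% growth inhibition) interpolated from the five-dose data. Single determination.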
Another assay has as its system SF-539. The assay can be described thus: Cytotoxicity against human SF539 cells. The assay is classed as functional. Put shortly: as §2
A further assay concerns MCF7. The assay can be described thus: Cytotoxicity against human MCF7 cells. The format is functional. The gist of the method:
as §2

Another assay concerns SN12C. The assay can be described thus: Cytotoxicity against human SN12C cells. The assay is classed as functional. The gist of the method: as §2
Assay [3] is described as follows: Cytotoxicity against human HCT116 cells. The assay is classed as functional. The conditions noted are these: HCT-116. Put shortly: as §2
A short description of assay [4]: Cytotoxicity against human UACC62 cells. The format is functional. The note with it: UACC-62. The gist of the method:
as §2

In assay [5] the target is T1, DNA topoisomerase 1 (Homo sapiens). In words: Poisoning activity at human recombinant Top1 expressed in baculovirus-infected insect Sf9 cells using 3'-[32P]-end-labeled 117 bp DNA as substrate assessed as trapping of enzyme cleavage complex at 0.005 to 100 uM measured after 20 mins by PAGE analysis. The gist of the method: as §1
The nature of assay [6]: Cytotoxicity against human OVCAR3 cells. The format is functional. The note with it: OVCAR-3. The gist of the method:
as §2

SMILES strings stand for the structures. The source made the active and inactive calls. Bounds are passed on as bounds.

In the case of `CC[C@@]1(O)C(=O)OCc2c1cc1n(c2=O)Cc2cc3ccccc3nc2-1`, the outcome in assay [1] was inactive.

In general, GI50 refers to the concentration giving 50% growth inhibition. For `O=C1c2cc(O)ccc2-c2c1c1ccc([N+](=O)[O-])cc1c(=O)n2CCCBr`, the inhibition result in [2] was “Active”. Also, the GI50 (in the assay on DU-145; in the assay with SF-539; with MCF7; in the assay on SN12C; in assay [3]; in assay [4]) was less than 10 nM throughout. For the same molecule, the GI50 in [6] is 23 nM. Besides, the outcome in assay [1] and in assay [5] was Active.
